# Measured values reported in ChEMBL document CHEMBL1806434, “Acyclic nucleoside phosphonates with a branched 2-(2-phosphonoethoxy)ethyl chain: efficient synthesis and antiviral activity” (Bioorg Med Chem, 2011).
# Activity calls are given as the source filed them. The rule behind the calls is not given here.
# Legend:
# [1] = system: Vaccinia virus; experiment: Antiviral activity against Vaccinia virus Lederle assessed as reduction of virus induced cytopathicity by cell based assay; type: functional, organism-based; conditions: Orthopoxvirus vaccinia
# Method in brief: (§1)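 Confluent cell monolayers infected with 100 CCID50 virus, or 20 PFU for plaque assays, then incubated with serial compound dilutions. Host cells listed for the non-HIV panel are HEL fibroblasts, Vero, HeLa, CRFK or MDCK. Cytopathicity is scored, or plaques counted for VZV, once infected untreated controls reach full CPE.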
# [2] = system: HEL; experiment: Cytotoxicity against human HEL cells after 3 days by coulter counter; type: cell-based; conditions: 72 h
# Method in brief: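 HEL cells seeded at 5 × 10^3 cells/well and allowed to proliferate for 24 h, then exposed to a range of compound concentrations for 3 days at 37 °C. Cells counted with a Coulter counter.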
# [3] = system: Human alphaherpesvirus 3; experiment: Antiviral activity against thymidine kinase-deficient Varicella-zoster virus 07/1 assessed as reduction of virus induced cytopathicity by cell based assay; type: functional, organism-based; conditions: for EC50: Human alphaherpesvirus 3, 07/1; method in brief: as §1
# [4] = system: Coxsackievirus B4; experiment: Antiviral activity against Coxsackievirus B4 assessed as reduction of virus induced cytopathicity by cell based assay; type: functional, organism-based
# Method in brief: (§2)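 Confluent cell monolayers in 96-well plates (HEL, Vero, HeLa, CRFK or MDCK; the cell type per virus is not specified) infected with 100 CCID50 virus or 20 PFU and incubated with serial compound dilutions. Cytopathicity scored once it was complete in untreated infected controls.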
# [5] = system: Punta Toro virus; experiment: Antiviral activity against Punta Toro virus assessed as reduction of virus induced cytopathicity by cell based assay; type: functional, organism-based; method in brief: as §2
# [6] = system: Sindbis virus; experiment: Antiviral activity against Sindbis virus assessed as reduction of virus induced cytopathicity by cell based assay; type: functional, organism-based; method in brief: as §2
# [7] = system: Human alphaherpesvirus 2; experiment: Antiviral activity against Herpes simplex virus 2 strain G assessed as reduction of virus induced cytopathicity by cell based assay; type: functional, organism-based; conditions: for EC50: Human alphaherpesvirus 2, strain G; method in brief: as §1
# [8] = system: Mammalian orthoreovirus 1; experiment: Antiviral activity against Reovirus-1 assessed as reduction of virus induced cytopathicity by cell based assay; type: functional, organism-based; method in brief: as §2
# [9] = system: Vesicular stomatitis virus; experiment: Antiviral activity against Vesicular stomatitis virus assessed as reduction of virus induced cytopathicity by cell based assay; type: functional, organism-based; method in brief: as §1
# [10] = system: Human alphaherpesvirus 1; experiment: Antiviral activity against thymidine kinase-deficient acyclovir-resistant Herpes simplex virus 1 strain KOS assessed as reduction of virus induced cytopathicity by cell based assay; type: functional, organism-based; conditions: for EC50: Human alphaherpesvirus 1, KOS; method in brief: as §1
# [11] = system: Human alphaherpesvirus 1; experiment: Antiviral activity against Herpes simplex virus 1 strain KOS assessed as reduction of virus induced cytopathicity by cell based assay; type: functional, organism-based; conditions: for EC50: Human alphaherpesvirus 1, KOS; method in brief: as §1
# [12] = system: Human respirovirus 3; experiment: Antiviral activity against Human parainfluenza virus 3 assessed as reduction of virus induced cytopathicity by cell based assay; type: functional, organism-based; method in brief: as §2
# [13] = system: Human betaherpesvirus 5; experiment: Antiviral activity against Human cytomegalovirus Davis assessed as reduction of virus induced cytopathicity by cell based assay; type: functional, organism-based; conditions: for EC50: Human betaherpesvirus 5, Davis; method in brief: as §1
# [14] = system: Human alphaherpesvirus 3; experiment: Antiviral activity against Varicella-zoster virus strain OKA expressing thymidine kinase assessed as reduction of virus induced cytopathicity by cell based assay; type: functional; conditions: for EC50: Human alphaherpesvirus 3, strain Oka vaccine; for Activity: strain Oka vaccine; method in brief: as §1
# [15] = Cytotoxicity against human HEL cells assessed as alteration of cell morphology after 3 days by microscopic analysis; type: cell-based
# Method in brief: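 MCC taken as the lowest compound concentration producing microscopically detectable alteration of HEL fibroblast morphology.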
# [16] = system: Respiratory syncytial virus; experiment: Antiviral activity against Respiratory syncytial virus Long assessed as reduction of virus induced cytopathicity by cell based assay; type: functional, organism-based; method in brief: as §2
# [17] = system: Human alphaherpesvirus 3; experiment: Antiviral activity against thymidine kinase-deficient Varicella-zoster virus YS/R assessed as reduction of virus induced cytopathicity by cell based assay; type: functional, organism-based
# [18] = system: Human betaherpesvirus 5; experiment: Antiviral activity against Human cytomegalovirus strain AD169 assessed as reduction of virus induced cytopathicity by cell based assay; type: functional, organism-based; conditions: for EC50: Human betaherpesvirus 5, AD169; method in brief: as §1
# [19] = system: Human alphaherpesvirus 3; experiment: Antiviral activity against Varicella-zoster virus YS expressing thymidine kinase assessed as reduction of virus induced cytopathicity by cell based assay; type: functional, organism-based
smiles,measurement,setting,value
O=c1[nH]cnc2c1ncn2CCOC(CO)CP(=O)(O)O (stereo not drawn),EC50,[1],> 315 µM
same,CC50,[2],> 315 µM
same,EC50,[3],197 µM
same,Activity,[4],inactive
same,Activity,[5],inactive
same,Activity,[6],inactive
same,EC50,[7],315 µM
same,Activity,[8],inactive
same,Activity,[9],inactive
same,EC50,[10],> 315 µM
same,EC50,[11],208 µM
same,Activity,[12],inactive
same,EC50,[13],> 315 µM
same,EC50,[14],88 µM
same,MCC at 72 h,[15],> 315 µM
same,Activity,[16],inactive
Nc1nc2c(ncn2CCOC(COCc2ccccc2)CP(=O)(O)O)c(=O)[nH]1 (stereo not drawn),EC50,[1],> 240 µM
same,CC50,[2],> 240 µM
same,EC50,[3],94 µM
same,Activity,[4],inactive
same,Activity,[5],inactive
same,Activity,[6],inactive
same,EC50,[7],> 240 µM
same,Activity,[8],inactive
same,Activity,[9],inactive
same,EC50,[10],> 240 µM
same,EC50,[11],> 240 µM
same,Activity,[12],inactive
same,EC50,[13],> 240 µM
same,EC50,[14],109 µM
same,MCC at 72 h,[15],> 240 µM
same,Activity,[16],inactive
Cc1cn(CCOC(CO)CP(=O)(O)O)c(=O)[nH]c1=O (stereo not drawn),Activity,[17],inactive
same,Activity,[1],inactive
same,Activity,[3],inactive
same,Activity,[18],inactive
same,Activity,[4],inactive
same,Activity,[5],inactive
same,Activity,[6],inactive
same,Activity,[7],inactive
same,Activity,[8],inactive
same,Activity,[9],inactive
same,Activity,[10],inactive
same,Activity,[11],inactive
same,Activity,[12],inactive
same,Activity,[19],inactive
same,Activity,[13],inactive
same,Activity,[14],inactive
same,Activity,[16],inactive
O=c1ccn(CCOC(CO)CP(=O)(O)O)c(=O)[nH]1 (stereo not drawn),Activity,[17],inactive
same,Activity,[1],inactive
same,Activity,[3],inactive
same,Activity,[18],inactive
same,Activity,[4],inactive
same,Activity,[5],inactive
same,Activity,[6],inactive
same,Activity,[7],inactive
same,Activity,[8],inactive
same,Activity,[9],inactive
same,Activity,[10],inactive
same,Activity,[11],inactive
same,Activity,[12],inactive
same,Activity,[19],inactive
same,Activity,[13],inactive
same,Activity,[14],inactive
same,Activity,[16],inactive
CC(CP(=O)(O)O)OCCn1ccc(=O)[nH]c1=O (stereo not drawn),EC50,"[17]; Human alphaherpesvirus 3, YS/R",12 µM
same,EC50,[1],> 360 µM
same,CC50,[2],291 µM
same,EC50,[3],13 µM
same,EC50,[18],36 µM
same,Activity,[4],inactive
same,Activity,[5],inactive
same,Activity,[6],inactive
same,EC50,[7],34 µM
same,Activity,[8],inactive
same,Activity,[9],inactive
same,EC50,[10],97 µM
same,EC50,[11],43 µM
same,Activity,[12],inactive
same,EC50,"[19]; Human alphaherpesvirus 3, YS",9.9 µM
same,EC50,[13],34 µM
same,EC50,[14],6.3 µM
same,MCC at 72 h,[15],> 360 µM
same,Activity,[16],inactive
Nc1nc(O)c2ncn(COC(CO)CO)c2n1 [GANCICLOVIR],EC50,[1],> 100 µM
same,CC50,[2],543 µM
same,EC50,[7],0.023 µM
same,EC50,[10],0.12 µM
same,EC50,[11],0.017 µM
same,MCC at 72 h,[15],> 394 µM
Nc1nc2c(ncn2COCCO)c(=O)[nH]1 [ACYCLOVIR],EC50,[1],> 250 µM
same,CC50,[2],1340 µM
same,EC50,[10],7.3 µM
same,EC50,[11],0.3 µM
same,MCC at 72 h,[15],> 444 µM
Nc1ncnc2c1ncn2CCOC(CO)CP(=O)(O)O (stereo not drawn),Activity,[17],inactive
same,Activity,[1],inactive
same,Activity,[3],inactive
same,Activity,[18],inactive
same,Activity,[4],inactive
same,Activity,[5],inactive
same,Activity,[6],inactive
same,Activity,[7],inactive
same,Activity,[8],inactive
same,Activity,[9],inactive
same,Activity,[10],inactive
same,Activity,[11],inactive
same,Activity,[12],inactive
same,Activity,[19],inactive
same,Activity,[13],inactive
same,Activity,[14],inactive
same,Activity,[16],inactive
Nc1nc2c(ncn2CCOC(CO)CP(=O)(O)O)c(=O)[nH]1 (stereo not drawn),EC50,[1],> 300 µM
same,CC50,[2],300 µM
same,EC50,[3],> 300 µM
same,Activity,[4],inactive
same,Activity,[5],inactive
same,Activity,[6],inactive
same,EC50,[7],156 µM
same,Activity,[8],inactive
same,Activity,[9],inactive
same,EC50,[10],261 µM
same,EC50,[11],156 µM
same,Activity,[12],inactive
same,EC50,[13],165 µM
same,EC50,[14],> 300 µM
same,MCC at 72 h,[15],> 300 µM
same,Activity,[16],inactive
Nc1ncnc2c1ncn2CCOC(COCc1ccccc1)CP(=O)(O)O (stereo not drawn),Activity,[17],inactive
same,Activity,[1],inactive
same,Activity,[3],inactive
same,Activity,[18],inactive
same,Activity,[4],inactive
same,Activity,[5],inactive
same,Activity,[6],inactive
same,Activity,[7],inactive
same,Activity,[8],inactive
same,Activity,[9],inactive
same,Activity,[10],inactive
same,Activity,[11],inactive
same,Activity,[12],inactive
same,Activity,[19],inactive
same,Activity,[13],inactive
same,Activity,[14],inactive
same,Activity,[16],inactive
O=c1[nH]cnc2c1ncn2CCOC(COCc1ccccc1)CP(=O)(O)O (stereo not drawn),Activity,[17],inactive
same,Activity,[1],inactive
same,Activity,[3],inactive
same,Activity,[18],inactive
same,Activity,[4],inactive
same,Activity,[5],inactive
same,Activity,[6],inactive
same,Activity,[7],inactive
same,Activity,[8],inactive
same,Activity,[9],inactive
same,Activity,[10],inactive
same,Activity,[11],inactive
same,Activity,[12],inactive
same,Activity,[19],inactive
same,Activity,[13],inactive
same,Activity,[14],inactive
same,Activity,[16],inactive
CC(CP(=O)(O)O)OCCn1cnc2c(N)nc(N)nc21 (stereo not drawn),Activity,[17],inactive
same,Activity,[1],inactive
same,Activity,[3],inactive
same,Activity,[18],inactive
same,Activity,[4],inactive
same,Activity,[5],inactive
same,Activity,[6],inactive
same,Activity,[7],inactive
same,Activity,[8],inactive
same,Activity,[9],inactive
same,Activity,[10],inactive
same,Activity,[11],inactive
same,Activity,[12],inactive
same,Activity,[19],inactive
same,Activity,[13],inactive
same,Activity,[14],inactive
same,Activity,[16],inactive
CC(CP(=O)(O)O)OCCn1ccc(N)nc1=O (stereo not drawn),EC50,[1],> 361 µM
same,CC50,[2],307 µM
same,EC50,[3],168 µM
same,Activity,[4],inactive
same,Activity,[5],inactive
same,Activity,[6],inactive
same,EC50,[7],> 361 µM
same,Activity,[8],inactive
same,Activity,[9],inactive
same,EC50,[10],> 361 µM
same,EC50,[11],> 361 µM
same,Activity,[12],inactive
same,EC50,[13],> 361 µM
same,EC50,[14],130 µM
same,MCC at 72 h,[15],> 361 µM
same,Activity,[16],inactive
Cc1cn(CCOC(C)CP(=O)(O)O)c(=O)[nH]c1=O (stereo not drawn),EC50,[1],> 342 µM
same,CC50,[2],> 342 µM
same,EC50,[3],48 µM
same,EC50,[18],188 µM
same,Activity,[4],inactive
same,Activity,[5],inactive
same,Activity,[6],inactive
same,EC50,[7],154 µM
same,Activity,[8],inactive
same,Activity,[9],inactive
same,EC50,[10],> 342 µM
same,EC50,[11],171 µM
same,Activity,[12],inactive
same,EC50,[13],248 µM
same,EC50,[14],47 µM
same,MCC at 72 h,[15],> 342 µM
same,Activity,[16],inactive
